Converted amounts (≈) assume the structure as drawn.
Assays:
[1] = tested on: E. granulosus protoscoleces; assay: Protoscolicidal; format: cell-based; settings: Echinococcus granulosus; for IC50: read-out: IC50 protoscolicidal activity; for viability at 25 µg/mL / viability at 50 µg/mL / viability at 75 µg/mL / viability at 100 µg/mL / viability at 125 µg/mL: read-out: viability of protoscoleces
How it was run: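 Protoscoleces came from hydatid cysts of naturally infected sheep, settled without centrifugation, washed three times in HBSS, and cultured in RPMI 1640 (12 mM HEPES, glutamine, antibiotics, amphotericin B, 10 % FCS, glucose). Within 10 days, ~500 protoscoleces in 20 ml medium received test compound at 25–125 µg/ml; DMSO control. Viability was scored by motility and 0.1 % trypan blue exclusion in 10 random fields (10X). Triplicate; IC50 by nonlinear regression.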

HepG2 cells = assay: In-vitro cytotoxicity MTT assay on HepG2 cell line; format: cell-based, human; settings: 125 μg/ml, third day
How it was run: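 HepG2 monolayers in phenol-red-free DMEM with 10 % FCS, penicillin and streptomycin, grown 48 h at 37 °C/5 % CO2 to confluency. Test compound in DMSO at 25, 50, 75, 100, 125 µg; medium-only negative control with matched DMSO. After 48 h at 37 °C, MTT (5 mg/mL) added for 4 h, then DMSO-dissolved formazan read at 570/655 nm. Triplicate; viability relative to untreated cells.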

[2] = tested on: protoscoleces and metacestodes of Echinococcus granulosus; settings: cited from earlier work

Structure (SMILES)	IC50 [1] [µg/mL]	viability at 25 µg/mL [1] [%]	viability at 50 µg/mL [1] [%]	viability at 75 µg/mL [1] [%]	viability at 100 µg/mL [1] [%]	viability at 125 µg/mL [1] [%]	cell survival rate of HepG2 (HepG2 cells)	antiechinococcal activity [2]
Cc1ccc(NC(=O)c2cc([N+](=O)[O-])cc([N+](=O)[O-])c2)cc1 [Compound 6, 3,5-dinitro-N-p-tolylbenzamide]	77 (≈ 256 µM)	72.6	66.6	53.6	43	32.3	36%	–
Cc1ccc(NC(=O)c2cccc3ccccc23)cc1 [Compound 10, N-p-tolyl-1-naphthamide]	29.5 (≈ 113 µM)	47.3	20	10.3	0	0	40%	–
Cc1ccc(NC(=O)c2ccc(OC(F)(F)F)cc2)cc1 [Compound 16, N-p-tolyl-4-(trifluoromethoxy)benzamide]	66.5 (≈ 225 µM)	72.6	62.6	45.3	39.6	30	38%	–
CCCCCc1ccc(C(=O)Nc2ccc(C)cc2)cc1 [Compound 18, 4-pentyl-N-p-tolylbenzamide]	45 (≈ 160 µM)	63.3	49.6	38.3	29	21	approximately 54%	–
Cc1ccc(NC(=O)c2c(F)c(F)c(F)c(F)c2F)cc1 [Compound 20, 2,3,4,5,6-pentafluoro-N-p-tolylbenzamide]	39.5 (≈ 131 µM)	54.3	50.6	18.3	9.6	0	32%	–
CC(=O)Oc1ccccc1C(=O)Nc1ncc([N+](=O)[O-])s1 [Nitazoxanide]	–	–	–	–	–	–	–	potent antiechinococcal activity
